pEC50: −log10 of the molar value. In brackets after ≈: the same amount, converted by molar mass. Activity calls are given as the source filed them. The rule behind the calls is not given here. Bridge positions count the residues as written; N and C are the ends. Square brackets hold non-standard residues; d marks the D form. Peptide text beside a SMILES is read from it. Bip = N[C@@H](Cc1ccc(-c2ccccc2)cc1)C(=O)O; 2Nal = N[C@@H](Cc1ccc2ccccc2c1)C(=O)O; Dab = NCC[C@H](N)C(=O)O; AEEA = NCCOCCOCC(=O)O; Aoc = NCCCCCCCC(=O)O; Ahx = NCCCCCC(=O)O; AEA = NCCOCC(=O)O; GABA = NCCCC(=O)O A value given as a limit tells only on which side of the number the result lay.

One experiment has as its system Escherichia coli. As to the kind of experiment: Antimicrobial activity against Escherichia coli ATCC 25922 after 18 hrs by tube microdilution method. Type of experiment: functional. The conditions noted are these: ATCC 25922, 18 h.
The subject of experiment [1] is Staphylococcus aureus. The experiment can be described thus: Antimicrobial activity against methicillin-resistant Staphylococcus aureus ATCC 33591 after 18 hrs by tube microdilution method. Conditions: ATCC 33591, 18 h. Type of experiment: functional.
The test system of another experiment is Klebsiella pneumoniae. As to the kind of experiment: Antimicrobial activity against multiple drug resistant-Klebsiella pneumoniae ATCC 700603 after 18 hrs by tube microdilution method. The experiment is classed as functional. Conditions: Klebsiella pneumoniae, 700603, 18 h.
The test system of another experiment is Acinetobacter baumannii. The experiment can be described thus: Antimicrobial activity against multiple drug resistant-Acinetobacter baumannii ATCC BAA-1605 after 18 hrs by tube microdilution method. The experiment is classed as functional. The conditions noted are these: ATCC BAA-1605, 18 h.
The subject of the next experiment is Pseudomonas aeruginosa. As to the kind of experiment: Antimicrobial activity against Pseudomonas aeruginosa ATCC 27853 after 18 hrs by tube microdilution method. The experiment is classed as functional. Conditions: ATCC 27853, 18 h.
The next experiment deals with Enterococcus faecium. As to the kind of experiment: Antimicrobial activity against vancomycin-resistant Enterococcus faecium ATCC 700221 after 18 hrs by tube microdilution method. The conditions noted are these: ATCC 700221, 18 h. Type of experiment: functional.
In a further experiment the test system is Erythrocyte. The experiment can be described thus: Hemolytic activity in human RBC after 1 hr by microplate reader method. Type of experiment: ADME, cell-based.
Experiment [2] relates to Lipid bilayer. As to the kind of experiment: Binding affinity to DOPE/DOPG large unilamellar vesicles in 3:1 ratio assessed as exciton split measured at 225 nanometer in NaHCO3 buffer.
Experiment [3] deals with Staphylococcus aureus. As to the kind of experiment: Bactericidal activity against Staphylococcus aureus ATCC 29213 assessed as reduction in bacterial burden at 32 uM measured up to 3.5 hrs by time kill kinetic study. Type of experiment: functional. Put shortly:
(§1)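 Time-course kill assay against S. aureus ATCC 29213 with peptide at 32 μM. Viable cell count was followed over time as colony counts, with a final sampling at 24 h.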

Experiment [4] deals with Staphylococcus aureus. The experiment can be described thus: Bactericidal activity against Staphylococcus aureus ATCC 29213 assessed as reduction in bacterial burden at 32 uM after 24 hrs by time kill kinetic study. The experiment is classed as functional, organism-based. Put shortly: as §1
Experiment [5] has as its system Lipid bilayer. The experiment can be described thus: Membrane permeabilization in DOPC/POPG large unilamellar vesicles in 3:1 ratio assessed as sulforhodamine B release at 16 to 64 uM by fluorescence assay. In outline:
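Sulforhodamine B was entrapped at self-quenching concentration in LUVs of DOPC/POPG at 3:1. PE lipids were excluded, and palmitoyl replaced one oleyl chain for vesicle stability. Peptide was added at 16, 32 or 64 μM, and marker release was followed over time as fluorescence recovery on dye release and dilution.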

The test system of experiment [6] is Staphylococcus aureus. As to the kind of experiment: Bactericidal activity against Staphylococcus aureus ATCC 29213 assessed as reduction in bacterial burden at 32 uM measured up to 30 mins by time kill kinetic study. Type of experiment: functional. Put shortly: as §1

Turning to `NCCCC[C@@H]1NC(=O)[C@H](CCCCN)NC(=O)[C@H](Cc2ccc3ccccc3c2)NC(=O)[C@H](CCCCN)NC(=O)[C@@H](CC(N)=O)NC(=O)[C@H](CCCCN)NC(=O)[C@H](Cc2ccc3ccccc3c2)NC(=O)CCCCCCCCCNC(=O)[C@H](Cc2ccc(-c3ccccc3)cc2)NC1=O`, the MIC was 16 µM (≈ 22.6 µg/mL) against Escherichia coli; 16 µM (≈ 22.6 µg/mL) in the experiment with Staphylococcus aureus [1]; greater than 64 µM against Klebsiella pneumoniae; 16 µM (≈ 22.6 µg/mL) in the experiment on Acinetobacter baumannii; greater than 64 µM in the experiment with Pseudomonas aeruginosa; 8 µM (≈ 11.3 µg/mL) with Enterococcus faecium. Besides, the pEC50 in the experiment with Erythrocyte was 5.30.
Consider `NCCCC[C@@H]1NC(=O)[C@H](Cc2ccc3ccccc3c2)NC(=O)CCCCCCCCCNC(=O)[C@H](Cc2ccc(-c3ccccc3)cc2)NC(=O)[C@H](CCCCN)NC(=O)[C@H](CCCCN)NC(=O)[C@H](Cc2ccc3ccccc3c2)NC(=O)[C@H](CCCCN)NC(=O)[C@H](CC(N)=O)NC1=O`, for which, in the experiment on Lipid bilayer [2], the outcome was Active.
On to `NCCCC[C@@H]1NC(=O)[C@H](CCCCN)NC(=O)[C@H](Cc2ccc3ccccc3c2)NC(=O)[C@H](CCCCN)NC(=O)[C@H](CC(N)=O)NC(=O)[C@H](CCCCN)NC(=O)[C@H](Cc2ccc3ccccc3c2)NC(=O)[C@@H](N)CCCCNC(=O)[C@H](Cc2ccc(-c3ccccc3)cc2)NC1=O` (H-K[2Nal]KNK[2Nal]KK[Bip]; lactam 1-C), for which the MIC against Escherichia coli is 32 µM (≈ 43.9 µg/mL); in the experiment with Staphylococcus aureus [1], 16 µM (≈ 22 µg/mL); against Klebsiella pneumoniae, 64 µM (≈ 87.9 µg/mL); in the experiment on Acinetobacter baumannii, greater than 64 µM; with Pseudomonas aeruginosa it was 16 µM (≈ 22 µg/mL); in the experiment on Enterococcus faecium, 2 µM (≈ 2.75 µg/mL). The same molecule showed a pEC50 with Erythrocyte of less than 3.52. For the same molecule, the outcome in the experiment on Lipid bilayer [2] was Active.
In the case of `NCCCC[C@@H]1NC(=O)[C@H](CCCCN)NC(=O)[C@H](Cc2ccc3ccccc3c2)NC(=O)[C@H](CCCCN)NC(=O)[C@H](CC(N)=O)NC(=O)[C@H](CCCCN)NC(=O)[C@H](Cc2ccc3ccccc3c2)NC(=O)[C@@H](N)CCNC(=O)[C@H](Cc2ccc(-c3ccccc3)cc2)NC1=O` (H-[Dab][2Nal]KNK[2Nal]KK[Bip]; lactam 1-C), the MIC against Escherichia coli is 64 µM (≈ 86.1 µg/mL); in the experiment with Staphylococcus aureus [1], 16 µM (≈ 21.5 µg/mL); with Klebsiella pneumoniae, 64 µM (≈ 86.1 µg/mL); with Acinetobacter baumannii, greater than 64 µM; against Pseudomonas aeruginosa, 32 µM (≈ 43 µg/mL); with Enterococcus faecium it was 2 µM (≈ 2.69 µg/mL). For the same molecule, the pEC50 in the experiment on Erythrocyte is less than 3.52. The LCK in the experiment with Staphylococcus aureus [3] came to 3. Also, the outcome in the experiment with Staphylococcus aureus [4] and with Lipid bilayer [2] was Active.
As to `NCCCC[C@@H]1NC(=O)[C@H](Cc2ccc3ccccc3c2)NC(=O)COCCOCCNC(=O)[C@H](Cc2ccc(-c3ccccc3)cc2)NC(=O)[C@H](CCCCN)NC(=O)[C@H](CCCCN)NC(=O)[C@H](Cc2ccc3ccccc3c2)NC(=O)[C@H](CCCCN)NC(=O)[C@H](CC(N)=O)NC1=O` (cyclo(K[2Nal]KK[Bip][AEEA][2Nal]KN)), the MIC against Escherichia coli was determined as 64 µM (≈ 88.9 µg/mL); in the experiment on Staphylococcus aureus [1], 16 µM (≈ 22.2 µg/mL); against Klebsiella pneumoniae, 64 µM (≈ 88.9 µg/mL); against Acinetobacter baumannii, 16 µM (≈ 22.2 µg/mL); against Pseudomonas aeruginosa it was 32 µM (≈ 44.5 µg/mL); in the experiment on Enterococcus faecium it was 2 µM (≈ 2.78 µg/mL). Further, the pEC50 with Erythrocyte was less than 3.52. The result in the experiment with Lipid bilayer [5] was Active. Further, the result in the experiment on Lipid bilayer [2] was inactive.
Turning to `NCCCC[C@@H]1NC(=O)[C@H](Cc2ccc3ccccc3c2)NC(=O)CNC(=O)[C@H](Cc2ccc(-c3ccccc3)cc2)NC(=O)[C@H](CCCCN)NC(=O)[C@H](CCCCN)NC(=O)[C@H](Cc2ccc3ccccc3c2)NC(=O)[C@H](CCCCN)NC(=O)[C@H](CC(N)=O)NC1=O` (cyclo([2Nal]KK[Bip]G[2Nal]KNK)), the MIC with Escherichia coli stood at 32 µM (≈ 41.7 µg/mL); against Staphylococcus aureus [1] it was 8 µM (≈ 10.4 µg/mL); in the experiment on Klebsiella pneumoniae, 32 µM (≈ 41.7 µg/mL); in the experiment with Acinetobacter baumannii, 32 µM (≈ 41.7 µg/mL); in the experiment on Pseudomonas aeruginosa it was 32 µM (≈ 41.7 µg/mL); against Enterococcus faecium, 4 µM (≈ 5.21 µg/mL). Besides, the pEC50 with Erythrocyte is 4.35. Also, the outcome with Staphylococcus aureus [4], in the experiment on Lipid bilayer [5] and with Lipid bilayer [2] was Active.
In the case of `NCCCC[C@@H]1NC(=O)[C@H](Cc2ccc3ccccc3c2)NC(=O)COCCNC(=O)[C@H](Cc2ccc(-c3ccccc3)cc2)NC(=O)[C@H](CCCCN)NC(=O)[C@H](CCCCN)NC(=O)[C@H](Cc2ccc3ccccc3c2)NC(=O)[C@H](CCCCN)NC(=O)[C@H](CC(N)=O)NC1=O` (cyclo([2Nal]KK[Bip][AEA][2Nal]KNK)), the MIC in the experiment on Escherichia coli turned out to be 32 µM (≈ 43.1 µg/mL); against Staphylococcus aureus [1], 16 µM (≈ 21.5 µg/mL); against Klebsiella pneumoniae it was 64 µM (≈ 86.1 µg/mL); against Acinetobacter baumannii, 32 µM (≈ 43.1 µg/mL); against Pseudomonas aeruginosa it was 32 µM (≈ 43.1 µg/mL); against Enterococcus faecium, 4 µM (≈ 5.38 µg/mL). The molecule further gave a pEC50 in the experiment on Erythrocyte of less than 3.52. Moreover, the outcome in the experiment on Lipid bilayer [2] was Active.
Take `NCCCC[C@@H]1NC(=O)[C@H](Cc2ccc3ccccc3c2)NC(=O)CCCCCNC(=O)[C@H](Cc2ccc(-c3ccccc3)cc2)NC(=O)[C@H](CCCCN)NC(=O)[C@H](CCCCN)NC(=O)[C@H](Cc2ccc3ccccc3c2)NC(=O)[C@H](CCCCN)NC(=O)[C@H](CC(N)=O)NC1=O` (cyclo([2Nal]KK[Bip][Ahx][2Nal]KNK)): the MIC was 16 µM (≈ 21.7 µg/mL) in the experiment with Escherichia coli; 8 µM (≈ 10.9 µg/mL) with Staphylococcus aureus [1]; 8 µM (≈ 10.9 µg/mL) against Klebsiella pneumoniae; 8 µM (≈ 10.9 µg/mL) in the experiment with Acinetobacter baumannii; 16 µM (≈ 21.7 µg/mL) in the experiment on Pseudomonas aeruginosa; 2 µM (≈ 2.72 µg/mL) with Enterococcus faecium. In the experiment on Erythrocyte, the pEC50 was 4.74. The result with Lipid bilayer [2] was Active.
Consider `NCCCC[C@@H]1NC(=O)[C@H](Cc2ccc3ccccc3c2)NC(=O)CCCCCCCNC(=O)[C@H](Cc2ccc(-c3ccccc3)cc2)NC(=O)[C@H](CCCCN)NC(=O)[C@H](CCCCN)NC(=O)[C@H](Cc2ccc3ccccc3c2)NC(=O)[C@H](CCCCN)NC(=O)[C@H](CC(N)=O)NC1=O` (cyclo([2Nal]KK[Bip][Aoc][2Nal]KNK)), for which the MIC amounted to 16 µM (≈ 22.2 µg/mL) against Escherichia coli; 4 µM (≈ 5.54 µg/mL) against Staphylococcus aureus [1]; 16 µM (≈ 22.2 µg/mL) against Klebsiella pneumoniae; 16 µM (≈ 22.2 µg/mL) in the experiment with Acinetobacter baumannii; 16 µM (≈ 22.2 µg/mL) in the experiment on Pseudomonas aeruginosa; 2 µM (≈ 2.77 µg/mL) in the experiment with Enterococcus faecium. In the experiment with Erythrocyte, this molecule had a pEC50 of 4.92. The result in the experiment with Lipid bilayer [5] and with Lipid bilayer [2] was Active.
`NCCCC[C@@H]1NC(=O)[C@H](Cc2ccc3ccccc3c2)NC(=O)CCCNC(=O)[C@H](Cc2ccc(-c3ccccc3)cc2)NC(=O)[C@H](CCCCN)NC(=O)[C@H](CCCCN)NC(=O)[C@H](Cc2ccc3ccccc3c2)NC(=O)[C@H](CCCCN)NC(=O)[C@H](CC(N)=O)NC1=O` (cyclo([2Nal]KK[Bip][GABA][2Nal]KNK)): the LCK with Staphylococcus aureus [6] is recorded as 3. In addition, the minimum inhibitory concentration (MIC) with Escherichia coli was 32 µM (≈ 42.5 µg/mL); against Staphylococcus aureus [1], 16 µM (≈ 21.3 µg/mL); with Klebsiella pneumoniae, 32 µM (≈ 42.5 µg/mL); against Acinetobacter baumannii, 32 µM (≈ 42.5 µg/mL); with Pseudomonas aeruginosa, 32 µM (≈ 42.5 µg/mL); in the experiment with Enterococcus faecium it was 4 µM (≈ 5.32 µg/mL). This molecule also gave a pEC50 with Erythrocyte of 3.81. The result in the experiment with Staphylococcus aureus [4] and in the experiment with Lipid bilayer [2] was Active.

Source of the values: ChEMBL document CHEMBL4428079, “Modulation of Backbone Flexibility for Effective Dissociation of Antibacterial and Hemolytic Activity in Cyclic Peptides” (ACS Med Chem Lett, 2016).
